The results in this text go back to ChEMBL document CHEMBL1135467 (J Med Chem, 2002).

Assay [1] addresses T1, Mu-type opioid receptor (Rattus norvegicus, UniProt P33535). The assay can be described thus: Inhibitory activity against [3H]DAMGO binding to Opioid receptor mu 1 in rat brain membranes. The class given is cell membranes. In short, it runs like this:
(§1)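 Rat brain minus cerebellum homogenised in 0.32 M sucrose/10 mM Tris-HCl and spun. The pellet was preincubated 1 h to strip endogenous opioids. GF/B filtration, scintillation counting.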

Assay [2] concerns the target T1, Mu-type opioid receptor. Briefly: Binding affinity towards Opioid receptor mu 1 by displacing [3H]DAMGO in rat brain membranes. The class given is cell membranes. In short, it runs like this:
as §1

Assay [3] in a line: Potency for inhibition of forskolin-stimulated cyclic AMP accumulation in SH-SY5Y cells. It counts as functional, cell-based. As to conditions: Homo sapiens. In outline:
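SH-SY5Y cells at 85-100% confluence in 24-well plates, in serum-free F12/DMEM with 0.5 mM IBMX, protease inhibitors and DADLE δ-blocker, 10 min at 37 °C. Then 10 µM forskolin plus ligand over a concentration range, 15 min at 37 °C. Ethanol extraction, cAMP measured by commercial kit. Triplicate wells averaged, IC50 fitted.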

T1 sequence (P33535 whole entry): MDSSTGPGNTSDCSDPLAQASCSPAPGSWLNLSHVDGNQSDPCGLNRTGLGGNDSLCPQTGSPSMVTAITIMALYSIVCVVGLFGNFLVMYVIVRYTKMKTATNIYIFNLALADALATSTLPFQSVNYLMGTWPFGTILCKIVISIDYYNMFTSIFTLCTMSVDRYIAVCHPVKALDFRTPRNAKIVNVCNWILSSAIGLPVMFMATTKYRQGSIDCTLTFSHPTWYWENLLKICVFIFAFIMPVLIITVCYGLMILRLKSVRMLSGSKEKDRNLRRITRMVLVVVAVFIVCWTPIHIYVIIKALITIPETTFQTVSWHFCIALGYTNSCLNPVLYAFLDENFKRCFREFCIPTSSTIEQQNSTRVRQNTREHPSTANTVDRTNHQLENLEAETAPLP

What is called IC50 is the point on the concentration scale where inhibition reaches its midpoint. The low end stands for greater potency, the high end for weaker potency. In general, Ki refers to a dissociation constant, usually derived from enzyme kinetics or from competition with a known ligand. Take `NC(=O)C[C@H](Cc1ccccc1)NC(=O)[C@H](Cc1c[nH]c2ccccc12)NC(=O)[C@@H]1CCCN1C(=O)[C@@H](N)Cc1ccc(O)cc1`: the IC50 on Mu-type opioid receptor [1] is 80.1 nM. Also, at Mu-type opioid receptor [2], the Ki came to 79 nM.
For `NC(=O)[C@H](Cc1ccccc1)NC(=O)[C@H](Cc1c[nH]c2ccccc12)NC(=O)[C@@H]1CCCN1C(=O)C[C@@H](N)Cc1ccc(O)cc1`, in that order: 990 nM and 26 nM.
In the case of `NC(=O)[C@H](Cc1ccccc1)NC(=O)[C@H](Cc1c[nH]c2ccccc12)NC(=O)C[C@@H]1CCCN1C(=O)[C@@H](N)Cc1ccc(O)cc1`, the IC50 on Mu-type opioid receptor [1] turned out to be 4 nM; in assay [3], 6.53 nM. For the same compound, the Ki at Mu-type opioid receptor [2] is 2.1 nM.
Compound `NC(=O)[C@H](Cc1ccccc1)NC(=O)[C@H](Cc1c[nH]c2ccccc12)NC(=O)[C@@H]1CCCN1C(=O)[C@@H](N)Cc1ccc(O)cc1` [ENDOMORPHIN-1] had an IC50 in assay [3] of 19.1 nM.
`C[C@@H](NC(=O)[C@@H](N)Cc1ccc(O)cc1)C(=O)NCC(=O)N(C)[C@@H](Cc1ccccc1)C(=O)NCCO` [DAMGO] registered a half-inhibitory concentration (IC50) in assay [3] of 1.1 nM.
Consider `NC(=O)[C@H](Cc1ccccc1)NC(=O)[C@H](Cc1c[nH]c2ccccc12)NC(=O)C[C@H]1CCCN1C(=O)[C@@H](N)Cc1ccc(O)cc1`, for which the results for the IC50 (at Mu-type opioid receptor [1]; in assay [3]) were 79 nM and 45 nM, respectively. At Mu-type opioid receptor [2], the Ki was found to be 67 nM.
`NC(=O)[C@H](Cc1ccccc1)NC(=O)C[C@H](Cc1c[nH]c2ccccc12)NC(=O)[C@@H]1CCCN1C(=O)[C@@H](N)Cc1ccc(O)cc1`: at Mu-type opioid receptor [1], the IC50 was 23.3 nM. Also, the Ki on Mu-type opioid receptor [2] is 73 nM.
